Tests used:
[1] = target: T1, Sodium channel protein type 9 subunit alpha (Homo sapiens, UniProt Q15858); assay: Modulation of human Nav1.7 in open-inactivated state assessed as inhibition of inward current after 4 mins by whole-cell electrophysiology
How it was run: (§1)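 Cells dissociated with trypsin-EDTA are kept in serum-free medium and recorded by QPatch HT whole-cell clamp with a high-frequency, pathophysiological protocol. The open-inactivated test pulse depolarizes from about -70 mV. After 4 min of vehicle (0.1% DMSO), 0.3–10 µM is added cumulatively, 4 min per level. Percent inhibition of peak inward current uses the mean of the last three sweeps against vehicle. IC50 is fitted by a constrained 4-parameter logistic, mean ± SD of ≥3 experiments.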

[2] = target: T2, Sodium channel protein type 4 subunit alpha (Homo sapiens, UniProt P35499); assay: Modulation of human Nav1.4 in closed state assessed as inhibition of inward current after 4 mins by whole-cell electrophysiology
How it was run: (§2)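 Automated whole-cell patch clamp (QPatch HT) on trypsin-EDTA-dissociated cells held in serum-free medium. Closed-state test pulse depolarizes from -100 mV. 0.1% DMSO vehicle for 4 min is followed by four cumulative bolus concentrations (0.3–10 µM, 0.1% DMSO final), each incubated 4 min. Peak inward current from the last three sweeps is compared with vehicle, and IC50 comes from a 4-parameter logistic fit constrained 0–100%, n≥3.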

[3] = target: T1, Sodium channel protein type 9 subunit alpha; assay: Modulation of human Nav1.7 in closed state assessed as inhibition of inward current after 4 mins by whole-cell electrophysiology; how it was run: as §2
[4] = target: T2, Sodium channel protein type 4 subunit alpha; assay: Modulation of human Nav1.4 in open-inactivated state assessed as inhibition of inward current after 4 mins by whole-cell electrophysiology; how it was run: as §1
[5] = target: T3, Sodium channel protein type 3 subunit alpha (Homo sapiens, UniProt Q9NY46); assay: Modulation of human Nav1.3 in closed state assessed as inhibition of inward current after 4 mins by whole-cell electrophysiology; how it was run: as §2
T3 sequence (Q9NY46 whole entry): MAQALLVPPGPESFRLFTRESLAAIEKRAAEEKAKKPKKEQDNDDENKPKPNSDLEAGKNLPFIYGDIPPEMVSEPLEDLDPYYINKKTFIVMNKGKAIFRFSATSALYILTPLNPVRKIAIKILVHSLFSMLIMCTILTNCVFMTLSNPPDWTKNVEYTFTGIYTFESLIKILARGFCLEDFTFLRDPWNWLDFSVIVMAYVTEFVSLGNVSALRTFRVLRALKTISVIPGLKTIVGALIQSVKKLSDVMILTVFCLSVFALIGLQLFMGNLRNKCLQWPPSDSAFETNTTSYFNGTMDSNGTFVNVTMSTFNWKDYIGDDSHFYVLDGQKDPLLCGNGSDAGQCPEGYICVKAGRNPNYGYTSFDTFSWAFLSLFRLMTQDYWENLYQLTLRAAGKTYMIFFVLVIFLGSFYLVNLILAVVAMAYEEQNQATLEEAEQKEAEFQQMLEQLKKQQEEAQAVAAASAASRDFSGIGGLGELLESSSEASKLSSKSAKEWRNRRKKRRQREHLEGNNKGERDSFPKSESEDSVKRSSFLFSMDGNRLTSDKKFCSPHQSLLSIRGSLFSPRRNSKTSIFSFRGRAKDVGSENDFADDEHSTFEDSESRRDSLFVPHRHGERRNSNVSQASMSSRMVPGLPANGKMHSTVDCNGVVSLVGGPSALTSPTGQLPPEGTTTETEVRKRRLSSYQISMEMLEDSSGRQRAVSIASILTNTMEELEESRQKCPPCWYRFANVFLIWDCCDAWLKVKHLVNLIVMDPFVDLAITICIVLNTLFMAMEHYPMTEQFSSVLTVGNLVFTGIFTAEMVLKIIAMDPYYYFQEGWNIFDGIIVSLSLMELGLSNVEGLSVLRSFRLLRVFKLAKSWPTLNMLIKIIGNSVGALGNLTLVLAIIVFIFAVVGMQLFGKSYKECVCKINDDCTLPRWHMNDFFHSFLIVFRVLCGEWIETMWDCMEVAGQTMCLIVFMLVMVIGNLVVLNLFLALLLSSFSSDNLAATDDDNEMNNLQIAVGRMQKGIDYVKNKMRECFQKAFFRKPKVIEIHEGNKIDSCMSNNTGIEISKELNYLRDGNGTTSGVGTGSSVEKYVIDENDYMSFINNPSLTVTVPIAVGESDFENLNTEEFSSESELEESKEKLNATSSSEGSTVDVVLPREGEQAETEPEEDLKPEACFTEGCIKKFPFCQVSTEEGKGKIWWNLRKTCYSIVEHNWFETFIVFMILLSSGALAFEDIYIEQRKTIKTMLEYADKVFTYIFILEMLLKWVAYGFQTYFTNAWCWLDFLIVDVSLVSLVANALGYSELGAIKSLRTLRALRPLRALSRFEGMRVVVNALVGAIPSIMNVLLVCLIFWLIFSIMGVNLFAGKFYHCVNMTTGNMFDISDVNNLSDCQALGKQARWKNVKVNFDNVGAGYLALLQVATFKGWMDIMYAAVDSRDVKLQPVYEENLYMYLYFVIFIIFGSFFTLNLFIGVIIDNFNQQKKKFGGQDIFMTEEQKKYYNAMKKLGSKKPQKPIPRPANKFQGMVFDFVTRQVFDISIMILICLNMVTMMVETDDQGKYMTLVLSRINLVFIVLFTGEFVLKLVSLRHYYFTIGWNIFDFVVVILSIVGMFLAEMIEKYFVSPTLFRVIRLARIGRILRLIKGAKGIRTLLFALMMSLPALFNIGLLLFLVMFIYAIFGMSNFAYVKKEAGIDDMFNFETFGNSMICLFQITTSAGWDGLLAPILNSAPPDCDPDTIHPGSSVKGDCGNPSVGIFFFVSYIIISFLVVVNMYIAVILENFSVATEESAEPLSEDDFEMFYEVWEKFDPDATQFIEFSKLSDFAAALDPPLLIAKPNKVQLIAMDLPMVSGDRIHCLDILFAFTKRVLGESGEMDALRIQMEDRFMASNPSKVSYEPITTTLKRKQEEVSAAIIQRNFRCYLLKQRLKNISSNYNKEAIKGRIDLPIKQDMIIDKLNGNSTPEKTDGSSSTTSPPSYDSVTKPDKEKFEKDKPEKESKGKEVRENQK

[6] = target: T3, Sodium channel protein type 3 subunit alpha; assay: Modulation of human Nav1.3 in open-inactivated state assessed as inhibition of inward current after 4 mins by whole-cell electrophysiology

T1 sequence (Q15858 whole entry): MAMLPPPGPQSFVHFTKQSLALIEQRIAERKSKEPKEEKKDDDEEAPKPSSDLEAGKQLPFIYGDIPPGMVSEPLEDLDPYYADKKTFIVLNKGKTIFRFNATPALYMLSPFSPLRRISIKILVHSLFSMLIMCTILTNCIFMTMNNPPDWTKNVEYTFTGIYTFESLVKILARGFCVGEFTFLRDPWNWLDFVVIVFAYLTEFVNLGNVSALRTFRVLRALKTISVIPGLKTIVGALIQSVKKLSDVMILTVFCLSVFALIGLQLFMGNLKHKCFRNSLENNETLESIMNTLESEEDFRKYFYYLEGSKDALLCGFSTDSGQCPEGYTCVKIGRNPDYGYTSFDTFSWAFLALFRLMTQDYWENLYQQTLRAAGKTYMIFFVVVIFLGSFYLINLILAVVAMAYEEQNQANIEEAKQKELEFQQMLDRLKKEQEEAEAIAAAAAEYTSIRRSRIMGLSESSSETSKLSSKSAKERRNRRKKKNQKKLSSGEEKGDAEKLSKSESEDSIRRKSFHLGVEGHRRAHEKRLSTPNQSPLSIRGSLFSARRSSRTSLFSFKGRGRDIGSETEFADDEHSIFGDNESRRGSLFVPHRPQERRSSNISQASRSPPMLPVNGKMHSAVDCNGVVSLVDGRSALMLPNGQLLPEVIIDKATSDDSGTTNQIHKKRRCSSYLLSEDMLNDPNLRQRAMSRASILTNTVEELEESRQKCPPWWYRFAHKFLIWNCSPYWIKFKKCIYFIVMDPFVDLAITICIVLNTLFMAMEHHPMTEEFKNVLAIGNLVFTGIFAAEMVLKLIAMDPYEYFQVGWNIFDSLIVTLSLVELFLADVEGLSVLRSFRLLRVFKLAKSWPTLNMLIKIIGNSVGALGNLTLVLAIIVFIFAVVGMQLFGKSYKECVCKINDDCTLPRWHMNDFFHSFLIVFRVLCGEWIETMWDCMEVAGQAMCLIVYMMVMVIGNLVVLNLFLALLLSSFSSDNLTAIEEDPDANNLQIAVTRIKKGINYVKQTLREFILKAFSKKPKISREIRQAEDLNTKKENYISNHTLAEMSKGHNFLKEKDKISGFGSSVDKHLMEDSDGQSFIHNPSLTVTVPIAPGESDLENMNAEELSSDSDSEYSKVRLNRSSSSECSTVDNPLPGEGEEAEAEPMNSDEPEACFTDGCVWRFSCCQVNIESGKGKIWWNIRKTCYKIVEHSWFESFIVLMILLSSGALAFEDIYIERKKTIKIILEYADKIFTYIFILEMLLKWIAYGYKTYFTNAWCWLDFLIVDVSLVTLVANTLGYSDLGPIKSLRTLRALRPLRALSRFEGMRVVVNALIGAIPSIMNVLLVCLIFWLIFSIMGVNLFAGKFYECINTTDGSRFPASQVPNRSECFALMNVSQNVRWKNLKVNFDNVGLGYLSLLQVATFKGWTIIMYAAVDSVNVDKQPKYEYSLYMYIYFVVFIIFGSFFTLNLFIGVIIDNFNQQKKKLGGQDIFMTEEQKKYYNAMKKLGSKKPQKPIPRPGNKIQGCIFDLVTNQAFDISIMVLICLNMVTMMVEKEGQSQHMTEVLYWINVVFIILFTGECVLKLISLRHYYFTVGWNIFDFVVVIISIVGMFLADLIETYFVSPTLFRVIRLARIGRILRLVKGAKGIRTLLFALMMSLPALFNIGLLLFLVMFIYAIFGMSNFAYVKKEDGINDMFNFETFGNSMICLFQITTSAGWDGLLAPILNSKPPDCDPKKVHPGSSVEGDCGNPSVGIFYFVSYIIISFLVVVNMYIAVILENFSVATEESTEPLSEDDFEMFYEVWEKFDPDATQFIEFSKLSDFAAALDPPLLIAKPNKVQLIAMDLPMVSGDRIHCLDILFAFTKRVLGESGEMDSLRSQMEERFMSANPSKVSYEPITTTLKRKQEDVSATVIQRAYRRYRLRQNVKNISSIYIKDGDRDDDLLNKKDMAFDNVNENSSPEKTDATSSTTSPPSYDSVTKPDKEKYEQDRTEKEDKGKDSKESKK

| SMILES | IC50 [1] [µM] | IC50 [2] [µM] | IC50 [3] [µM] | IC50 [4] [µM] | IC50 [5] [µM] | IC50 [6] [µM] |
| --- | --- | --- | --- | --- | --- | --- |
| CNc1nc(-c2cccc(NC(=O)c3cc4ccccc4[nH]3)c2)c[nH]1 | > 30 | > 30 | > 30 | > 30 | > 30 | > 30 |
| CNc1nc(-c2cccc(NC(=O)c3cc4ccccc4[nH]3)c2)cn1C(=O)OC(C)(C)C | > 30 | > 30 | > 30 | > 30 | > 30 | > 30 |
| CC(C)(C)OC(=O)n1cc(-c2ccc(NC(=O)c3ccc[nH]3)cc2)nc1N | > 30 | > 30 | > 30 | > 30 | > 30 | > 30 |
| Nc1nc(-c2cccc(NC(=O)c3ccc[nH]3)c2)c[nH]1 | > 30 | > 30 | > 30 | > 30 | > 30 | > 30 |
| Nc1nc(-c2ccc(NC(=O)c3ccc[nH]3)cc2)c[nH]1 | 27 | > 30 | > 30 | > 30 | > 30 | > 30 |
| CC(C)(C)OC(=O)n1cc(-c2cccc(NC(=O)c3cc[nH]c3)c2)nc1N | > 30 | > 30 | > 30 | > 30 | > 30 | 23 |
| Nc1nc(-c2cccc(NC(=O)c3cc[nH]c3)c2)c[nH]1 | > 30 | > 30 | > 30 | 15 | > 30 | 12 |
| CC(C)(C)OC(=O)n1cc(-c2ccc(NC(=O)c3ccco3)cc2)nc1N | 22 | > 30 | > 30 | > 30 | > 30 | 27 |
| CC(C)(C)OC(=O)n1cc(-c2cccc(NC(=O)c3cc4ccccc4[nH]3)c2)nc1N | > 30 | > 30 | > 30 | > 30 | > 30 | 26 |
| CC(C)(C)OC(=O)n1cc(-c2ccc(NC(=O)c3cc4ccccc4[nH]3)cc2)nc1N | > 30 | > 30 | > 30 | 28 | > 30 | 22 |
| Nc1nc(-c2cccc(NC(=O)c3cc4ccccc4[nH]3)c2)c[nH]1 | > 30 | > 30 | > 30 | > 30 | > 30 | > 30 |
| Nc1nc(-c2ccc(NC(=O)c3cc4ccccc4[nH]3)cc2)c[nH]1 | > 30 | > 30 | > 30 | > 30 | > 30 | > 30 |
| CC(C)(C)OC(=O)n1cc(-c2cccc(NC(=O)c3c[nH]c4ccccc34)c2)nc1N | > 30 | > 30 | > 30 | 26 | > 30 | 27 |
| Nc1nc(-c2cccc(NC(=O)c3c[nH]c4ccccc34)c2)c[nH]1 | 26 | > 30 | > 30 | 14 | > 30 | 12 |
| CC(C)(C)OC(=O)n1cc(-c2cccc(NC(=O)[C@H]3CCCN3)c2)nc1N | 29 | > 30 | > 30 | > 30 | > 30 | > 30 |
| CC(C)(C)OC(=O)n1cc(-c2ccc(NC(=O)[C@H]3CCCN3)cc2)nc1N | > 30 | > 30 | > 30 | > 30 | > 30 | > 30 |
| CC(C)(C)OC(=O)n1cc(-c2ccc(NC(=O)[C@@H]3CCCN3)cc2)nc1N | 19 | > 30 | > 30 | > 30 | > 30 | 25 |
| Nc1nc(-c2ccc(NC(=O)[C@@H]3CCCN3)cc2)c[nH]1 | > 30 | > 30 | > 30 | > 30 | > 30 | 13 |
| CNc1nc(-c2cccc(NC(=O)c3ccco3)c2)cn1C(=O)OC(C)(C)C | 26 | > 30 | > 30 | > 30 | > 30 | > 30 |
| Nc1nc(-c2cccc(NC(=O)c3ccc[nH]3)c2)cn1C(=O)c1ccc[nH]1 | 19 | > 30 | > 30 | > 30 | > 30 | 25 |
| CC(C)(C)OC(=O)n1cc(-c2cccc(NC(=O)c3ccc[nH]3)c2)nc1N | > 30 | > 30 | > 30 | 25 | > 30 | 25 |
| CCN(CC)CC(=O)Nc1c(C)cccc1C [LIDOCAINE] |  |  |  | 2 |  | 10.5 |

From ChEMBL document CHEMBL3112572, “Substituted 4-phenyl-2-aminoimidazoles and 4-phenyl-4,5-dihydro-2-aminoimidazoles as voltage-gated sodium channel modulators” (Eur J Med Chem, 2014)
